# Columns and labels:
# Format in all cases: functional
# [1] = species: Cavia porcellus; assay: The dose which shows the cross-reactivity with guinea pig sensitized to poison ivy urushiol
# Method in brief: (§1)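 Guinea pigs sensitized topically with 1 mg purified poison ivy urushiol in 0.15 mL acetone on dorsal neck skin (about 10 cm2). Sensitivity was checked with 2 μg PDC in acetone on shaven abdominal skin. Test compounds (10 and 30 μg in acetone) went on abdominal sites. Animals counted positive for erythema/edema at 24, 48 and 72 h, alongside urushiol controls.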
# [2] = species: Cavia porcellus; assay: Allergenic cross-reactivity was expressed as number of guinea pig with a positive skin reaction versus number tested upon sensitizing them to poison ivy urushiol; 7/7; method in brief: as §1
# [3] = test system: Cavia porcellus; assay: Skin test reactivity (intensity of erythema and edema) was measured in guinea pig sensitized to poison ivy urushiol by Draize method
# Method in brief: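 Urushiol-sensitized guinea pigs (1 mg in 0.15 mL acetone, dorsal neck) received eliciting doses in acetone on abdominal skin. Erythema and edema were scored 0–4 by Draize at 24, 48 and 72 h and averaged per group. Irritancy was tested with similar doses on nonsensitized animals.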
# [4] = species: Cavia porcellus; assay: Allergenic cross-reactivity was expressed as number of guinea pig with a positive skin reaction versus number tested upon sensitizing them to poison ivy urushiol; 5/9; method in brief: as §1
# [5] = species: Cavia porcellus; assay: Allergenic cross-reactivity was expressed as number of guinea pig with a positive skin reaction versus number tested upon sensitizing them to poison ivy urushiol; 0/8; method in brief: as §1
# [6] = species: Cavia porcellus; assay: Allergenic cross-reactivity was expressed as number of guinea pig with a positive skin reaction versus number tested upon sensitizing them to poison ivy urushiol; 0/15; method in brief: as §1
# [7] = species: Cavia porcellus; assay: Allergenic cross-reactivity was expressed as number of guinea pig with a positive skin reaction versus number tested upon sensitizing them to poison ivy urushiol; 0/7; method in brief: as §1
# [8] = species: Cavia porcellus; assay: Allergenic cross-reactivity was expressed as number of guinea pig with a positive skin reaction versus number tested upon sensitizing them to poison ivy urushiol; 2/9; method in brief: as §1
compound,measurement,setting,value
CCCCCCCCCCCCCCCCCc1cccc(O)c1N,Dose,[1],10 µg
same,Activity,[2],7
same,Activity,[3],2.9
CCCCCCCCCCCCCCCc1cccc(O)c1N,Dose,[1],10 µg
same,Activity,[2],7
same,Activity,[3],2.9
CCCCCCCCCCCCCc1cccc(O)c1N,Dose,[1],10 µg
same,Activity,[2],7
same,Activity,[3],2.9
CCCCCCCCCCCCCCCc1cc(O)cc(O)c1 [CARDOL],Dose,[1],30 µg
same,Activity,[4],5
same,Activity,[3],0.6
CCCCCCCCCCCCCCCc1cccc(N)c1O,Dose,[1],10 µg
same,Activity,[2],7
same,Activity,[3],2.4
CCCCCCCCCCCCCCc1c(O)cccc1O,Dose,[1],10 µg
same,Activity,[5],0
same,Activity,[3],0
CCCCCCCCCCCCCCCc1cc(O)ccc1O,Dose,[1],1 µg
same,Activity,[6],0
same,Activity,[3],0
CCCCCCCCCCCCCCCCCc1cccc(O)c1NS(C)(=O)=O,Dose,[1],10 µg
same,Activity,[7],0
same,Activity,[3],0
CCCCCCCCCCCCCCCc1cccc(O)c1NS(C)(=O)=O,Dose,[1],10 µg
same,Activity,[7],0
same,Activity,[3],0
CCCCCCCCCCCCCCCc1ccc(O)cc1O,Dose,[1],30 µg
same,Activity,[6],0
same,Activity,[3],0
CCCCCCCCCCCCCc1cccc(O)c1NS(C)(=O)=O,Dose,[1],10 µg
same,Activity,[7],0
same,Activity,[3],0
CCCCCCCCCCCCCCCc1ccc(O)c(O)c1,Dose,[1],1 µg
same,Activity,[3],0.1
same,Activity,[8],2
CCCCCCCCCCCCCCCc1cccc(NS(C)(=O)=O)c1O,Dose,[1],10 µg
same,Activity,[7],0
same,Activity,[3],0

# From ChEMBL document CHEMBL1123164, “Analogues of poison ivy urushiol. Synthesis and biological activity of disubstituted n-alkylbenzenes” (1986)
